Drawing on ChEMBL document CHEMBL1138780, “Synthesis and conformational analysis of a non-amidine factor Xa inhibitor that incorporates 5-methyl-4,5,6,7-tetrahydrothiazolo[5,4-c]pyridine as S4 binding element” (J Med Chem, 2004), this text covers IC50, Anticoagulant activity and inhibition for 17 compounds.

SMILES strings stand for the structures.

The first test addresses Prothrombin (Homo sapiens, UniProt P00734). Put plainly: Concentration required to inhibit thrombin activity by 50%.
Settings: not given
As usually defined, the IC50 is the concentration that inhibits the measured activity by half. A lower IC50 goes with greater potency. `O=C(c1nc2c(s1)CNCC2)N1CCN(S(=O)(=O)c2ccc3cc(Cl)ccc3c2)CC1` had an IC50 of 2.9 µM.

`CN1CCc2nc(C(=O)N3CCN(S(=O)(=O)c4ccc5cc(Cl)ccc5c4)CC3C(N)=O)sc2C1` (configuration not stated) gave an IC50 of 1 µM. This IC50 lies about 2.9-fold lower than the previous one. The compound `CN1CCc2nc(C(=O)N3CCN(S(=O)(=O)c4ccc5cc(Cl)ccc5c4)CC3)sc2C1` registered an IC50 of 0.56 µM.

The next test is filed under the species Rattus norvegicus. Put plainly: Anticoagulant activity in vitro was evaluated by prolongation rate of prothrombin time. Type of test: functional.
Settings: not given
For the compound `CC(C)N1CCc2nc(C(=O)N3CCN(S(=O)(=O)c4ccc5cc(Cl)ccc5c4)CC3C(N)=O)sc2C1` (configuration not stated), the Anticoagulant activity turned out to be 17.5 µM. `CCN1CCc2nc(C(=O)N3CCN(S(=O)(=O)c4ccc5cc(Cl)ccc5c4)CC3C(N)=O)sc2C1` (configuration not stated) gave an Anticoagulant activity of 14.6 µM.

As to `O=C(c1nc2c(s1)CNCC2)N1CCN(S(=O)(=O)c2ccc3cc(Cl)ccc3c2)CC1`, the Anticoagulant activity came out at 16.1 µM. The same measure, in the same setting: the figure for `CN1CCc2nc(C(=O)N3CCN(S(=O)(=O)c4ccc5cc(Cl)ccc5c4)CC3C(N)=O)sc2C1` (configuration not stated) is 14 µM; for `NC(=O)C1CN(S(=O)(=O)c2ccc3cc(Cl)ccc3c2)CCN1C(=O)c1nc2c(s1)CNCC2` (configuration not stated) it is 28.8 µM. `CN1CCc2nc(C(=O)N3CCN(S(=O)(=O)c4ccc5cc(Cl)ccc5c4)CC3)sc2C1`: the Anticoagulant activity came to 10 µM.

For another test, the target named is Coagulation factor X (Homo sapiens, UniProt P00742). Briefly: Inhibitory concentration against Coagulation factor X.
Sequence of Coagulation factor X (P00742 41-179 limits assumed): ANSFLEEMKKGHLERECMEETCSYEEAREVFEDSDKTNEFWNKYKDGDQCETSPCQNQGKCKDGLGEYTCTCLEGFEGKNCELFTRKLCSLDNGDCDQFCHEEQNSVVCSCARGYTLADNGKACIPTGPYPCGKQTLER
Sequence of Coagulation factor X (P00742 235-488 limits assumed): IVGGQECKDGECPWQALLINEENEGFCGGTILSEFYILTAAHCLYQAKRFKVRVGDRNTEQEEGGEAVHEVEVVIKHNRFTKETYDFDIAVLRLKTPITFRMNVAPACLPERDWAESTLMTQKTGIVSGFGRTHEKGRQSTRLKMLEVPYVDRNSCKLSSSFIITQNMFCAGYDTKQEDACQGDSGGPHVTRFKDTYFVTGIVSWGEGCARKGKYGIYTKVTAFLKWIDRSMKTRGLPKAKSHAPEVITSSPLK
Settings: not given
`CC(C)N1CCc2nc(C(=O)N3CCN(S(=O)(=O)c4ccc5cc(Cl)ccc5c4)CC3C(N)=O)sc2C1` (configuration not stated) returned an IC50 of 0.08 µM. Same read-out and setting: in the case of `CN1CCc2sc(C(=O)N3CCN(S(=O)(=O)c4ccc5cc(Cl)ccc5c4)CC3)cc2C1` it was 0.19 µM. For `CN1CCc2cc(C(=O)N3CCN(S(=O)(=O)c4ccc5cc(Cl)ccc5c4)CC3)sc2C1`, half-maximal inhibition (IC50) was put at 0.105 µM. The compound `O=C(c1ccc2c(c1)CCNC2)N1CCN(S(=O)(=O)c2ccc3cc(Cl)ccc3c2)CC1` came in with an IC50 of 0.64 µM. `CCN1CCc2nc(C(=O)N3CCN(S(=O)(=O)c4ccc5cc(Cl)ccc5c4)CC3C(N)=O)sc2C1` (configuration not stated) displayed an IC50 of 0.11 µM. `O=C(c1cc2c(s1)CCNC2)N1CCN(S(=O)(=O)c2ccc3cc(Cl)ccc3c2)CC1` registered an IC50 of 0.27 µM. This IC50 is about 2.5-fold higher than that of the compound before. Consider `CN1CCc2[nH]c(C(=O)N3CCN(S(=O)(=O)c4ccc5cc(Cl)ccc5c4)CC3)cc2C1`, for which the IC50 is 0.32 µM. In turn, `O=C(c1ccc2c(n1)CCNC2)N1CCN(S(=O)(=O)c2ccc3cc(Cl)ccc3c2)CC1` yielded an IC50 of 0.92 µM. Against the preceding compound, the IC50 is about 2.9-fold higher. In turn, `CN1CCc2nc(C(=O)N3CCN(S(=O)(=O)c4ccc5cc(Cl)ccc5c4)CC3)ccc2C1` registered an IC50 of 2.2 µM. This IC50 lies about 2.4-fold higher than the previous one. For `O=C(c1cc2c(s1)CNCC2)N1CCN(S(=O)(=O)c2ccc3cc(Cl)ccc3c2)CC1`, the IC50 worked out at 0.16 µM. As for `O=C(c1cc2c([nH]1)CCNC2)N1CCN(S(=O)(=O)c2ccc3cc(Cl)ccc3c2)CC1`, half-maximal inhibition (IC50) required 6.2 µM. The compound `CN1CCc2sc(C(=O)N3CCN(S(=O)(=O)c4ccc5cc(Cl)ccc5c4)CC3)nc2C1` yielded an IC50 of 0.21 µM. `NC(=O)C1CN(S(=O)(=O)c2ccc3cc(Cl)ccc3c2)CCN1C(=O)c1nc2c(s1)CNCC2` (configuration not stated) came in with an IC50 of 0.083 µM. This IC50 is about 2.5-fold lower than that of the compound before. Still for that read-out and setting: the figure for `CN1CCc2cc(C(=O)N3CCN(S(=O)(=O)c4ccc5cc(Cl)ccc5c4)CC3)oc2C1` is 0.55 µM.

The target of a further test is Coagulation factor X (Rattus norvegicus) (UniProt Q63207). Briefly: Ex-vivo inhibitory activity against factor Xa of rat blood after 1 hr of peroral administration of 30 mg/kg. Type of test: organism-based. Set-up: dose 30 mg/kg. The note with it: at 30 mg/kg. The method in brief: (§1)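 Fasted male Wistar rats received compound orally by stomach tube in 0.5% methylcellulose; controls got vehicle. Under halothane anesthesia, citrated blood was drawn at the stated time and platelet-poor plasma prepared. Plasma anti-fXa activity was measured chromogenically in Tris/NaCl/BSA buffer, pH 7.4, as 1 − sample OD/min ÷ control OD/min.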
Sequence of Coagulation factor X (Rattus norvegicus) (Q63207 41-180 limits assumed): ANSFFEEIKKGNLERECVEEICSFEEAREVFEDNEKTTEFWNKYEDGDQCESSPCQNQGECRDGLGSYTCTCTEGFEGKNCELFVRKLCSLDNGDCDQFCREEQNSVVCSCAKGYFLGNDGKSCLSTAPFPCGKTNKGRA
Sequence of Coagulation factor X (Rattus norvegicus) (Q63207 232-482 limits assumed): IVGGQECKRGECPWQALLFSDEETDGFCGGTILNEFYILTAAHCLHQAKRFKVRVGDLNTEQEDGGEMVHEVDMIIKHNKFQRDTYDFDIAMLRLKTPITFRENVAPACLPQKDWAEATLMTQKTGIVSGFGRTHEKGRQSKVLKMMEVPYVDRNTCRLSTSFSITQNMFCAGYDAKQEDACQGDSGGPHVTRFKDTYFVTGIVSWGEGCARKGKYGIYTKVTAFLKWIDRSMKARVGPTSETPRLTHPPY
The inhibition is the change of the read-out against control, counted positive when it falls. High values mean strong suppression, low ones little suppression. The compound `CN1CCc2nc(C(=O)N3CCN(S(=O)(=O)c4ccc5cc(Cl)ccc5c4)CC3C(N)=O)sc2C1` (configuration not stated) returned an inhibition of 67.4%.

Tested on in the next test: not listed separately
Briefly: Anticoagulant activity in vitro was evaluated with plasma clotting time doubling concentration for prothrombin time. Type of test: functional, Homo sapiens.
Settings: not given
Compound `CC(C)N1CCc2nc(C(=O)N3CCN(S(=O)(=O)c4ccc5cc(Cl)ccc5c4)CC3C(N)=O)sc2C1` (configuration not stated) had an Anticoagulant activity of 6.6 µM. The same measure, in the same setting: in the case of `CCN1CCc2nc(C(=O)N3CCN(S(=O)(=O)c4ccc5cc(Cl)ccc5c4)CC3C(N)=O)sc2C1` (configuration not stated) it was 7.2 µM. On to `O=C(c1nc2c(s1)CNCC2)N1CCN(S(=O)(=O)c2ccc3cc(Cl)ccc3c2)CC1`, for which the Anticoagulant activity stood at 11.2 µM. In the case of `CN1CCc2nc(C(=O)N3CCN(S(=O)(=O)c4ccc5cc(Cl)ccc5c4)CC3C(N)=O)sc2C1` (configuration not stated), the Anticoagulant activity was determined as 4.4 µM. On to `NC(=O)C1CN(S(=O)(=O)c2ccc3cc(Cl)ccc3c2)CCN1C(=O)c1nc2c(s1)CNCC2` (configuration not stated), for which the Anticoagulant activity is 9.7 µM. In turn, `CN1CCc2nc(C(=O)N3CCN(S(=O)(=O)c4ccc5cc(Cl)ccc5c4)CC3)sc2C1` had an Anticoagulant activity of 6 µM.

The target of another test is Coagulation factor X (Rattus norvegicus) (UniProt Q63207). Put plainly: Ex-vivo inhibitory activity against factor Xa of rat blood after 3h of peroral administration of 30 mg/kg. Type of test: organism-based. Set-up: dose 30 mg/kg. The following applies: at 30 mg/kg. The procedure, abridged:
as §1
`CN1CCc2nc(C(=O)N3CCN(S(=O)(=O)c4ccc5cc(Cl)ccc5c4)CC3C(N)=O)sc2C1` (configuration not stated) showed an inhibition of 55.8%.

The next test shares this target. Put plainly: Ex-vivo inhibitory activity against factor Xa of rat blood after 6 hr of peroral administration of 30 mg/kg. Type of test: organism-based. More on the design: dose 30 mg/kg. The note with it: at 30 mg/kg. The method in brief: as §1
Regarding `CN1CCc2nc(C(=O)N3CCN(S(=O)(=O)c4ccc5cc(Cl)ccc5c4)CC3C(N)=O)sc2C1` (configuration not stated), the inhibition stood at 24.7%.
